Laboratory results taken from ChEMBL document CHEMBL1135776, “Benzo- and cyclohexanomazindol analogues as potential inhibitors of the cocaine binding site at the dopamine transporter” (J Med Chem, 2002).

Assays:
[1] = target: T1, Sodium-dependent dopamine transporter (Homo sapiens, UniProt Q01959); test: (§1) Ratio of the IC50 value of Mazindol to that in guinea pig was determined; format: functional; settings: Cavia porcellus; target entry is the homologue from another species
[2] = Discrimination ratio against NET as ratio of IC50 to that of Ki uptake to NET.; format: functional
Procedure, shortened: (§2)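 Ratio of uptake IC50 in transporter-expressing HEK293 cells to [125I]RTI-55 binding Ki at the same human transporter (DAT, SERT or NET). Both were measured in this work: uptake with 20 nM [3H]amine for 10 min at 25 °C, binding for 90 min at 25 °C.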

[3] = Discrimination ratio against SERT as ratio of IC50 to that of Ki uptake to SERT.; format: functional; procedure, shortened: as §2
HEK293 [4] = test: Ability to block the uptake of [3H]- 5- HT(serotonin) in HEK-hSERT cells; format: functional, cell-based; settings: Homo sapiens
HEK293 [5] = test: Ability to block the uptake of [3H]- DA(dopamine) in HEK-hDAT cells; format: functional, cell-based; settings: Homo sapiens
[6] = target: T2, Sodium-dependent noradrenaline transporter (Homo sapiens, UniProt P23975); test: Displacement of [125I]RTI-55 from human Norepinephrine transporter expressed in HEK cells; format: cell-based, HEK293
Procedure, shortened: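 Membranes from HEK293 cells expressing hNET, about 10–15 μg protein per tube. Compounds diluted from 10 mM DMSO stock, preincubated 10 min, then 40–80 pM [125I]RTI-55 added, 90 min at 25 °C in Krebs-HEPES pH 7.4. […] GF/C filtration; two or three experiments in duplicate; IC50 converted to Ki by Cheng-Prusoff.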

[7] = target: Sodium-dependent serotonin transporter (Homo sapiens, UniProt P31645); test: Inhibition of [125I]- RTI -55 binding at the Serotonin transporter sites on HEK-hSERT cells; format: cell-based
Procedure, shortened: (§3)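 Membranes from HEK293 cells expressing hDAT, hSERT or hNET (about 10–15 μg protein) preincubated 10 min with compound in Krebs-HEPES pH 7.4 containing pargyline, tropolone and ascorbate. Then [125I]RTI-55 (40–80 pM final) added, 90 min at 25 °C, filtration. […] Duplicates, two or three experiments; IC50 converted to Ki by Cheng-Prusoff.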

[8] = target: Monoamine transporters; serotonin & dopamine (Homo sapiens) (UniProt P31645+Q01959); test: Selectivity ratio as ratio of IC50 value against SERT to that of DAT; format: protein assay
[9] = target: T1, Sodium-dependent dopamine transporter; test: Inhibition of [125I]- RTI -55 binding at the Dopamine transporter sites on HEK-hDAT cells; format: cell-based
Procedure, shortened: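 Membranes from HEK293 cells expressing hDAT, hSERT or hNET (about 10–15 μg protein) preincubated 10 min with compound in Krebs-HEPES pH 7.4 containing pargyline, tropolone and ascorbate. Duplicates, two or three experiments; IC50 converted to Ki by Cheng-Prusoff.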

HEK293 [10] = test: Ability to block the uptake of [3H]NE (norepinephrine) in HEK-hNET cells; format: functional, cell-based; settings: Homo sapiens
[11] = target: Monoamine transporters; Norepinephrine & dopamine (Homo sapiens) (UniProt Q01959+P23975); test: Selectivity ratio as ratio of IC50 value against NET to that of DAT; format: protein assay
[12] = Discrimination ratio against DAT as ratio of IC50 to that of Ki uptake to DAT.; format: functional; procedure, shortened: as §2
[13] = target: T2, Sodium-dependent noradrenaline transporter; test: Inhibition of [125I]- RTI -55 binding at the Norepinephrine transporter sites on HEK-hNET cells; format: cell-based; procedure, shortened: as §3
[14] = Ratio of the IC50 against DAT in rat striatal membranes to that of guinea pig striatal membranes.; format: cell membranes; settings: Membrane
HEK hDAT [15] = test: Ratio of the IC50 against DAT in HEK hDAT cells to that of guinea pig striatal membranes.; format: cell-based
HEK hDAT [16] = test: Ratio of the IC50 against DAT in HEK hDAT cells to that of rat striatal membranes.; format: cell membranes; settings: Membrane
[17] = target: Sodium-dependent dopamine transporter (Rattus norvegicus, UniProt P23977); test: Ability to displace [3H]WIN-35428 from dopamine transporter on rat striatal membrane.
Procedure, shortened: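 Rat (male Sprague–Dawley, 200–225 g) striatal membranes in modified Krebs-HEPES pH 7.4; 2.5 mg tissue (wet weight) per tube with 1.5 nM [3H]WIN 35,428. Membranes preincubated 5 min with test compound, then incubated 60 min on ice. Nonspecific binding defined with 0.1 mM cocaine. Filtration over BSA-soaked GF/B filters, scintillation counting; triplicate samples.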

[18] = as §1; format: functional

T1 sequence (Q01959 whole entry): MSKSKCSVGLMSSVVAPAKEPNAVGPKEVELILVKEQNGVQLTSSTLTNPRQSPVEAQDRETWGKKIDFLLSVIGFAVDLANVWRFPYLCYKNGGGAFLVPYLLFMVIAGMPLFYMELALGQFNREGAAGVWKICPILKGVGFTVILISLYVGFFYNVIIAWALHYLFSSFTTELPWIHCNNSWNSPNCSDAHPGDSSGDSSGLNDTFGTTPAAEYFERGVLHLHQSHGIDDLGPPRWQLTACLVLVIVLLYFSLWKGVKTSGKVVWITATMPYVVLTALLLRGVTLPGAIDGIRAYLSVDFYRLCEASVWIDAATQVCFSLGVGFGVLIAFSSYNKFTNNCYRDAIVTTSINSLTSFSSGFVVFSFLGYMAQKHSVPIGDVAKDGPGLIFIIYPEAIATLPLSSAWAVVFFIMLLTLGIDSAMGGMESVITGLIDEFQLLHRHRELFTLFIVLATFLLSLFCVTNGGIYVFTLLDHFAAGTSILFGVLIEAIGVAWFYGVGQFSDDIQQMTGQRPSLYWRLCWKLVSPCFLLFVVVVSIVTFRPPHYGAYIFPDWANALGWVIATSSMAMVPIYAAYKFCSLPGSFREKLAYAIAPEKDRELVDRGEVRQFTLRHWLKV
Sequence of Monoamine transporters; Norepinephrine & dopamine (Homo sapiens) (P23975 whole entry, looked up): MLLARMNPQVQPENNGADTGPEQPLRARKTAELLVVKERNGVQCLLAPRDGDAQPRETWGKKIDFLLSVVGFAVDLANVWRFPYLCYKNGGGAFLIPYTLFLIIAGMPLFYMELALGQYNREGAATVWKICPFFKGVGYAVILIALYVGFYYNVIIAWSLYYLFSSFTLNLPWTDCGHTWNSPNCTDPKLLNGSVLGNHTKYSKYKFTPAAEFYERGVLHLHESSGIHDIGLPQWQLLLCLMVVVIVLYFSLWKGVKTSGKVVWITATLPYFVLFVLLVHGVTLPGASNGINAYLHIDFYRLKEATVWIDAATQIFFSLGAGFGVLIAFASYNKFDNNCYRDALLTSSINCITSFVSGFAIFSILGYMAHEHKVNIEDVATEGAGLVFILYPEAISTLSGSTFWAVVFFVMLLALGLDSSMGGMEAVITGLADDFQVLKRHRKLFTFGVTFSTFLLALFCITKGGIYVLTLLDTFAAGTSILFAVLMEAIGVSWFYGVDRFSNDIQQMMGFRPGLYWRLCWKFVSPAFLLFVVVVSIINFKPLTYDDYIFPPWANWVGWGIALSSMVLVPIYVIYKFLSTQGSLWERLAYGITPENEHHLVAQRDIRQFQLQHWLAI
Sequence of Monoamine transporters; Norepinephrine & dopamine (Homo sapiens) (Q01959 whole entry, looked up): as the sequence (Q01959 whole entry) above
T2 sequence (P23975 whole entry): as the sequence (P23975 whole entry, looked up) above
Sequence of Monoamine transporters; serotonin & dopamine (Homo sapiens) (P31645 whole entry, looked up): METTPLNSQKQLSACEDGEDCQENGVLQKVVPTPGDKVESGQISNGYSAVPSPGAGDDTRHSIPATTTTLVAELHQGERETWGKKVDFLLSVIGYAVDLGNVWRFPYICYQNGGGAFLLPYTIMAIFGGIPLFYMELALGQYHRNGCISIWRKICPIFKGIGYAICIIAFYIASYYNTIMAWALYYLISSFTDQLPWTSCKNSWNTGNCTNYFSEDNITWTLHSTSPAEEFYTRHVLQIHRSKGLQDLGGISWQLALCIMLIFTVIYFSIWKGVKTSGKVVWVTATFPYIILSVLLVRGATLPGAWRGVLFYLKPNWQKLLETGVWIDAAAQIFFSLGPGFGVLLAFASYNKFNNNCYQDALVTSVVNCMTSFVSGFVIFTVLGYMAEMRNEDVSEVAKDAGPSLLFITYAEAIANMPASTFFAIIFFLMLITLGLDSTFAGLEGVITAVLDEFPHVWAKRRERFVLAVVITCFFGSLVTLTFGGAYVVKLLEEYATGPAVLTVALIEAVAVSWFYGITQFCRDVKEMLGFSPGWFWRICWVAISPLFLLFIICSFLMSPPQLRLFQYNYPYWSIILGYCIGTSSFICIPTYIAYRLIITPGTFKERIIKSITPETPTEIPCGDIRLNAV
Sequence of Monoamine transporters; serotonin & dopamine (Homo sapiens) (Q01959 whole entry, looked up): as the sequence (Q01959 whole entry) above
Sequence of Sodium-dependent serotonin transporter (P31645 whole entry): as the sequence (P31645 whole entry, looked up) above
Sequence of Sodium-dependent dopamine transporter (Rattus norvegicus, UniProt P23977) (P23977 whole entry): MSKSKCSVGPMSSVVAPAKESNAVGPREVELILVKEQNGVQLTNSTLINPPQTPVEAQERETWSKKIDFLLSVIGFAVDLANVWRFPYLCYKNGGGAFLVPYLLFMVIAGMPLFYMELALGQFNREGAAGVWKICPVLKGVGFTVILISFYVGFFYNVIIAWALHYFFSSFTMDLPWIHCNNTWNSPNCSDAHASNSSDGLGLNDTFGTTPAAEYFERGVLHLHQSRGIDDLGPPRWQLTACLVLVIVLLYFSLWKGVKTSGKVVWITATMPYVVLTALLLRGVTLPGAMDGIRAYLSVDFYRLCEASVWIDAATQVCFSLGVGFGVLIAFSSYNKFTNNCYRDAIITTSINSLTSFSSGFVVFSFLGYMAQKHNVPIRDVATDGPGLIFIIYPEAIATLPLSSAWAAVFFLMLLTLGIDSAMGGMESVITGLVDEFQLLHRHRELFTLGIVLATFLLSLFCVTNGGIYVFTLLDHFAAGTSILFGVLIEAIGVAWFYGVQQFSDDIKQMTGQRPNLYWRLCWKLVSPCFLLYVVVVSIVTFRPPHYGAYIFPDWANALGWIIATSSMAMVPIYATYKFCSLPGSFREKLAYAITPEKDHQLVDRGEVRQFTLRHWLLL

## OC1(c2ccc(Cl)cc2)c2ccccc2C2=NCCCN21 (stereo not drawn)
[1]
  Ratio: 10.1
[2]
  Ratio: 0.3
[3]
  Ratio: 1.4
HEK293 [4]
  IC50: 53 nM
HEK293 [5]
  IC50: 3.7 nM
[6]
  Ki: 18.2 nM
[7]
  Ki: 39 nM
[8]
  Ratio: 22.9
[9]
  Ki: 1.7 nM
HEK293 [10]
  IC50: 4.9 nM
[11]
  Ratio: 10.7
[12]
  Ratio: 2.2

## OC1(c2ccc(Cl)cc2)c2ccccc2C2=N[C@@H]3CCCC[C@@H]3N21 (stereo partly drawn)
[1]
  Ratio: 5.1

## OC1(c2ccc(Cl)cc2)c2ccccc2C2=Nc3ccccc3CN21 (stereo not drawn)
[1]
  Ratio: < 0.02

## OC1(c2ccc3c(c2)CCCC3)c2ccccc2C2=NCCN21 (stereo not drawn)
[1]
  Ratio: < 0.02

## OC1(c2ccc(Cl)cc2)c2ccccc2C2=NCc3ccccc3CN21 (stereo not drawn)
[1]
  Ratio: < 0.02

## OC1(c2ccc(Cl)cc2)c2ccccc2C2=NCCN21 (stereo not drawn) [MAZINDOL]
HEK293 [4]
  IC50: 94 nM
[7]
  Ki: 50 nM
HEK293 [10]
  IC50: 4.9 nM
[13]
  Ki: 18 nM

## OC1(c2ccc(Cl)cc2)c2ccc3ccccc3c2C2=NCCN21 (stereo not drawn)
[1]
  Ratio: 4
[2]
  Ratio: 0.4
[14]
  Ratio: 1.5
[3]
  Ratio: 14.3
HEK293 [4]
  IC50: 3210 nM
HEK hDAT [15]
  Ratio: 2.6
HEK293 [5]
  IC50: 85 nM
HEK hDAT [16]
  Ratio: 1.7
[7]
  Ki: 224 nM
[8]
  Ratio: 8.2
[9]
  Ki: 27.2 nM
HEK293 [10]
  IC50: 13 nM
[13]
  Ki: 33.4 nM
[11]
  Ratio: 1.2
[12]
  Ratio: 3.2

## OC1(c2ccc(Cl)cc2)c2cc3ccccc3cc2C2=NCCN21 (stereo not drawn)
[1]
  Ratio: 1.3

## OC1(c2ccc(Cl)cc2)c2ccccc2-c2nc3ccccc3n21 (stereo not drawn)
[1]
  Ratio: < 0.02

## OC1(c2ccc(Cl)cc2)c2ccccc2C2=N[C@H]3CCCC[C@@H]3N21 (stereo partly drawn)
[1]
  Ratio: 15.8
[2]
  Ratio: 0.5
[14]
  Ratio: 12.7
[3]
  Ratio: > 17
HEK293 [4]
  IC50: > 10000 nM
HEK hDAT [15]
  Ratio: 56.3
HEK293 [5]
  IC50: 63 nM
[17]
  IC50: 34.2 nM
HEK hDAT [16]
  Ratio: 4.4
[7]
  Ki: 600 nM
[8]
  Ratio: 3.9
[9]
  Ki: 152 nM
HEK293 [10]
  IC50: 323 nM
[13]
  Ki: 690 nM
[11]
  Ratio: 4.1
[12]
  Ratio: 0.4

## OC1(c2ccc3ccccc3c2)c2ccc3ccccc3c2C2=NCCN21 (stereo not drawn)
[1]
  Ratio: 13
[2]
  Ratio: 7
[14]
  Ratio: 11.6
[3]
  Ratio: 34
HEK293 [4]
  IC50: 370 nM
HEK hDAT [15]
  Ratio: 0.9
HEK293 [5]
  IC50: 880 nM
HEK hDAT [16]
  Ratio: 0.07
[7]
  Ki: 11 nM
[8]
  Ratio: 3.9
[9]
  Ki: 2.83 nM
HEK293 [10]
  IC50: 38 nM
[13]
  Ki: 5.2 nM
[11]
  Ratio: 1.9
[12]
  Ratio: 311

## OC1(c2cccc3ccccc23)c2ccccc2C2=NCCN21 (stereo not drawn)
[1]
  Ratio: 0.02

## OC1(c2ccc(Cl)cc2)c2ccc3ccccc3c2C2=N[C@H]3CCCC[C@@H]3N21 (mixture of isomers)
[1]
  Ratio: < 0.02

## OC1(c2ccc(Cl)cc2)c2c(c3ccccc3c3ccccc23)C2=NCCN21 (stereo not drawn)
[18]
  Ratio: <0.02

## OC1(c2ccc3ccccc3c2)c2c(c3ccccc3c3ccccc23)C2=NCCN21 (stereo not drawn)
[18]
  Ratio: <0.02

## OC1(c2ccc(Cl)cc2)c2c(ccc3ccccc23)C2=NCCN21 (stereo not drawn)
[1]
  Ratio: 0.2

## OC1(c2ccc(Cl)cc2)c2ccc3ccccc3c2C2=NCCCN21 (stereo not drawn)
[1]
  Ratio: 20.3
[2]
  Ratio: 10
[14]
  Ratio: 17.8
[3]
  Ratio: 127
HEK293 [4]
  IC50: 700 nM
HEK hDAT [15]
  Ratio: 1
HEK293 [5]
  IC50: 366 nM
HEK hDAT [16]
  Ratio: 0.05
[7]
  Ki: 5.5 nM
[8]
  Ratio: 2.8
[9]
  Ki: 2.01 nM
HEK293 [10]
  IC50: 53 nM
[13]
  Ki: 5.3 nM
[11]
  Ratio: 2.6
[12]
  Ratio: 182

## OC1(c2ccc3ccccc3c2)c2ccccc2C2=NCCN21 (stereo not drawn)
[1]
  Ratio: 10.4
[2]
  Ratio: 0.4
[14]
  Ratio: 5.7
[3]
  Ratio: 0.8
HEK293 [4]
  IC50: 1.8 nM
HEK hDAT [15]
  Ratio: 11
HEK293 [5]
  IC50: 66 nM
HEK hDAT [16]
  Ratio: 1.9
[7]
  Ki: 2.3 nM
[8]
  Ratio: 0.05
[9]
  Ki: 45 nM
HEK293 [10]
  IC50: 4.5 nM
[13]
  Ki: 11 nM
[11]
  Ratio: 0.24
[12]
  Ratio: 1.5
